Several values for one entry are separate records, joined by “and”; a condition that tells them apart may be missing. Equal entries are not always repeated.
Tested on: HEK-293T
Test: Multiplex assay against HEK293T
Format: toxicity, cell-based
Settings: human, number of replicates 2
Procedure, shortened: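 Compound was added to live cells that had been stained at seeding with Hoechst33342, BioTracker Green Microtubule Cytoskeleton Dye, MitoTracker Red and Annexin V Alexa Fluor 680, and imaging followed on a CQ1 microscope at 37°C and 5% CO2. CellPathfinder machine-learning gating divided cells into Hoechst high-intensity objects or normal cells, normal cells into healthy, pyknosed or fragmented nuclei, and pyknosed cells into mitotic or apoptotic. Tubulin, mitochondrial-mass and membrane-permeability phenotypes are per cents of healthy-nucleus cells.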

[1] = 12 h, 1 µM, compound concentration 1 uM
[2] = 12 h, 10 µM, compound concentration 10 uM
[3] = 24 h, 1 µM, compound concentration 1 uM
[4] = 24 h, 10 µM, compound concentration 10 uM
[5] = 48 h, 1 µM, compound concentration 1 uM
[6] = 48 h, 10 µM, compound concentration 10 uM

COc1cc(Nc2cnc(C#N)c(O[C@H](C)CN(C)C)n2)ncc1-c1cnn(C)c1
Population Apoptotic (%) [1]: 43% and 40% | Population Fragmented Nuclei (%) [1]: 3% | Population Healthy Nuclei (%) [1]: 78% and 82% | Population Hoechst High Intensity Objects (%) [1]: 4% and 7% | Population Membrane Permeable-Phenotype (%) [1]: 5% and 3% | Population Mitochondria Different-Phenotype (%) [1]: 19% and 14% | Population Mitotic Cells (%) [1]: 56% and 59% | Population Normal (%) [1]: 95% and 92% | Population Pyknosed Nuclei (%) [1]: 18% and 14% | Population Tubulin-Different-Phenotype (%) [1]: 54% and 50% | Total Cell Count [1]: 593 and 622 | Population Apoptotic (%) [2]: 59% and 57% | Population Fragmented Nuclei (%) [2]: 2% | Population Healthy Nuclei (%) [2]: 62% and 75% | Population Hoechst High Intensity Objects (%) [2]: 6% and 4% | Population Membrane Permeable-Phenotype (%) [2]: 5% and 3% | Population Mitochondria Different-Phenotype (%) [2]: 45% and 52% | Population Mitotic Cells (%) [2]: 40% and 43% | Population Normal (%) [2]: 93% and 95% | Population Pyknosed Nuclei (%) [2]: 35% and 21% | Population Tubulin-Different-Phenotype (%) [2]: 87% and 90% | Total Cell Count [2]: 383 and 486 | Population Apoptotic (%) [3]: 28% and 26% | Population Fragmented Nuclei (%) [3]: 5% | Population Healthy Nuclei (%) [3]: 84% and 80% | Population Hoechst High Intensity Objects (%) [3]: 8% and 7% | Population Membrane Permeable-Phenotype (%) [3]: 4% | Population Mitochondria Different-Phenotype (%) [3]: 11% and 14% | Population Mitotic Cells (%) [3]: 71% and 73% | Population Normal (%) [3]: 91% and 92% | Population Pyknosed Nuclei (%) [3]: 9% and 13% | Population Tubulin-Different-Phenotype (%) [3]: 46% and 41% | Total Cell Count [3]: 801 and 735 | Population Apoptotic (%) [4]: 63% and 69% | Population Fragmented Nuclei (%) [4]: 2% and 3% | Population Healthy Nuclei (%) [4]: 76% and 78% | Population Hoechst High Intensity Objects (%) [4]: 9% and 10% | Population Membrane Permeable-Phenotype (%) [4]: 3% and 4% | Population Mitochondria Different-Phenotype (%) [4]: 47% and 42% | Population Mitotic Cells (%) [4]: 36% and 30% | Population Normal (%) [4]: 90% and 89% | Population Pyknosed Nuclei (%) [4]: 20% and 18% | Population Tubulin-Different-Phenotype (%) [4]: 85% and 82% | Total Cell Count [4]: 524 and 415 | Population Apoptotic (%) [5]: 31% and 47% | Population Fragmented Nuclei (%) [5]: 9% and 7% | Population Healthy Nuclei (%) [5]: 79% and 80% | Population Hoechst High Intensity Objects (%) [5]: 9% and 8% | Population Membrane Permeable-Phenotype (%) [5]: 6% and 8% | Population Mitochondria Different-Phenotype (%) [5]: 8% and 11% | Population Mitotic Cells (%) [5]: 68% and 52% | Population Normal (%) [5]: 90% and 91% | Population Pyknosed Nuclei (%) [5]: 10% and 12% | Population Tubulin-Different-Phenotype (%) [5]: 39% and 46% | Total Cell Count [5]: 1105 and 1012 | Population Apoptotic (%) [6]: 71% and 67% | Population Fragmented Nuclei (%) [6]: 3% | Population Healthy Nuclei (%) [6]: 44% and 52% | Population Hoechst High Intensity Objects (%) [6]: 12% and 11% | Population Membrane Permeable-Phenotype (%) [6]: 4% | Population Mitochondria Different-Phenotype (%) [6]: 69% and 77% | Population Mitotic Cells (%) [6]: 28% and 32% | Population Normal (%) [6]: 87% and 88% | Population Pyknosed Nuclei (%) [6]: 52% and 43% | Population Tubulin-Different-Phenotype (%) [6]: 81% and 89% | Total Cell Count [6]: 374 and 473

CCCNc1ccc2ncc(-c3ccncc3)n2n1
Population Apoptotic (%) [1]: 56% and 50% | Population Fragmented Nuclei (%) [1]: 3% and 4% | Population Healthy Nuclei (%) [1]: 81% and 85% | Population Hoechst High Intensity Objects (%) [1]: 7% and 8% | Population Membrane Permeable-Phenotype (%) [1]: 2% | Population Mitochondria Different-Phenotype (%) [1]: 26% and 15% | Population Mitotic Cells (%) [1]: 43% and 49% | Population Normal (%) [1]: 92% and 91% | Population Pyknosed Nuclei (%) [1]: 14% and 9% | Population Tubulin-Different-Phenotype (%) [1]: 64% and 54% | Total Cell Count [1]: 500 and 609 | Population Apoptotic (%) [2]: 55% and 50% | Population Fragmented Nuclei (%) [2]: 4% and 5% | Population Healthy Nuclei (%) [2]: 89% and 87% | Population Hoechst High Intensity Objects (%) [2]: 6% and 5% | Population Membrane Permeable-Phenotype (%) [2]: 2% and 1% | Population Mitochondria Different-Phenotype (%) [2]: 32% and 26% | Population Mitotic Cells (%) [2]: 44% and 50% | Population Normal (%) [2]: 93% and 94% | Population Pyknosed Nuclei (%) [2]: 6% and 7% | Population Tubulin-Different-Phenotype (%) [2]: 62% and 61% | Total Cell Count [2]: 481 and 583 | Population Apoptotic (%) [3]: 60% and 48% | Population Fragmented Nuclei (%) [3]: 5% and 7% | Population Healthy Nuclei (%) [3]: 88% and 86% | Population Hoechst High Intensity Objects (%) [3]: 11% and 15% | Population Membrane Permeable-Phenotype (%) [3]: 3% and 2% | Population Mitochondria Different-Phenotype (%) [3]: 17% and 6% | Population Mitotic Cells (%) [3]: 39% and 51% | Population Normal (%) [3]: 88% and 84% | Population Pyknosed Nuclei (%) [3]: 6% | Population Tubulin-Different-Phenotype (%) [3]: 47% and 48% | Total Cell Count [3]: 684 and 692 | Population Apoptotic (%) [4]: 66% and 48% | Population Fragmented Nuclei (%) [4]: 2% and 4% | Population Healthy Nuclei (%) [4]: 87% | Population Hoechst High Intensity Objects (%) [4]: 8% and 9% | Population Membrane Permeable-Phenotype (%) [4]: 1% | Population Mitochondria Different-Phenotype (%) [4]: 41% and 35% | Population Mitotic Cells (%) [4]: 33% and 51% | Population Normal (%) [4]: 91% and 90% | Population Pyknosed Nuclei (%) [4]: 9% and 8% | Population Tubulin-Different-Phenotype (%) [4]: 64% and 66% | Total Cell Count [4]: 490 and 643 | Population Apoptotic (%) [5]: 52% and 37% | Population Fragmented Nuclei (%) [5]: 14% | Population Healthy Nuclei (%) [5]: 80% and 81% | Population Hoechst High Intensity Objects (%) [5]: 16% and 21% | Population Membrane Permeable-Phenotype (%) [5]: 3% and 1% | Population Mitochondria Different-Phenotype (%) [5]: 5% and 6% | Population Mitotic Cells (%) [5]: 47% and 62% | Population Normal (%) [5]: 83% and 78% | Population Pyknosed Nuclei (%) [5]: 4% | Population Tubulin-Different-Phenotype (%) [5]: 33% and 47% | Total Cell Count [5]: 935 and 824 | Population Apoptotic (%) [6]: 55% and 68% | Population Fragmented Nuclei (%) [6]: 4% and 3% | Population Healthy Nuclei (%) [6]: 82% and 86% | Population Hoechst High Intensity Objects (%) [6]: 15% and 8% | Population Membrane Permeable-Phenotype (%) [6]: 2% and 1% | Population Mitochondria Different-Phenotype (%) [6]: 49% and 55% | Population Mitotic Cells (%) [6]: 44% and 31% | Population Normal (%) [6]: 84% and 91% | Population Pyknosed Nuclei (%) [6]: 13% and 9% | Population Tubulin-Different-Phenotype (%) [6]: 70% and 66% | Total Cell Count [6]: 503 and 413
